High-throughput results deposited in PubChem BioAssay by several laboratories.
NPY Y1 blocker: antagonists of human neuropeptide Y receptor Y1; P25929; HEK293-CNG Y1 cells, membrane potential fluorescence; NPY at EC95, then isoproterenol; inhibition, % at 3.6 µM; 200,000 tested, 1% active;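 active = inhibition above the campaign mean inhibition of all tested compounds plus 3 SD, cut at about 20% in these data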;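 also: 0% = DMSO wells given NPY plus isoproterenol and 100% = isoproterenol alone without NPY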
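Material: HEK293 cells with Y1 receptor plus CNG channel; times: compound incubation 1 h at room temperature, readout 45 min post-stimulation; signal: fluorescence, membrane potential probe; read-out basis: fluorescence ratio normalized to % inhibition between controls; benchmarks: full-block control isoproterenol-only wells, zero-block control NPY plus isoproterenol wells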
NPY-Y1 PAM-ag: potentiators or agonists of human neuropeptide Y receptor Y1; NPY-Y1 expressing cells, potentiator/agonist activation; activation, % at 3.6 µM; 220,000 tested, 0.37% active; AID 1304; in the data active = activation above about 33%, passing the limit was not always enough;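 also: cells stimulated with NPY at EC10 then isoproterenol at EC100; 0% = low agonist plus stimulus and 100% = saturating agonist plus stimulus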
Ins promoter up: MIN6 insulin promoter up-regulation | 190,000 tested, 0.3% active | MIN6 insulin promoter-GFP reporter, high-content imaging; stronger effect = higher value | AID 1625 | z-score at 5 µM;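 active = z-score above 3 at 5 µM with at least 500 cells counted in the well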
NPY2 pot ag: human NPY-Y2 potentiation or agonism, primary screen | P49146 | cells expressing NPY-Y2, potentiator/agonist read-out | activation, % at 3.6 µM | 220,000 tested, 0.45% active | AID 1359; in the data active = activation above about 27%;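 also: cells stimulated with NPY near EC25 plus isoproterenol at EC100; 0% = vehicle plus submaximal agonist and 100% = vehicle plus saturating agonist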
Target sequence (P49146 whole entry, looked up): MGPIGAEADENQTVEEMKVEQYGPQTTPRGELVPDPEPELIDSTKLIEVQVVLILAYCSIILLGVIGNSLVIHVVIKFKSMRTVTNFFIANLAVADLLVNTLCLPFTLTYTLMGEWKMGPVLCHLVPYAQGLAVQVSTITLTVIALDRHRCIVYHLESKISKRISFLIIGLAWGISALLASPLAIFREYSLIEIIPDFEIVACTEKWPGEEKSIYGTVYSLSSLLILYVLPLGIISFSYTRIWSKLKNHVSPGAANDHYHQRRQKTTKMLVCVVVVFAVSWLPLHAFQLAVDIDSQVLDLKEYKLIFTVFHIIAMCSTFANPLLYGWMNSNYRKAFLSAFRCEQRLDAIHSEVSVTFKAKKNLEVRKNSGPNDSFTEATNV
INS promoter inh: TRM-6 insulin promoter activity inhibition; TRM-6 cells, insulin promoter-eGFP reporter, imaging; reporter expression induced with tamoxifen; inhibition, % at 2 µM; 130,000 tested, 0.9% active; AID 1273;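 active = inhibition above the mean plus 3 SD, with well images judged a real hit on visual review, cut at about 60% in these data, passing the limit was not always enough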
NPY Y2 blocker: blocks the human neuropeptide Y Y2 receptor; P49146; inhibition, % at 2.7 µM; 140,000 tested, 0.99% active; NPY-Y2 expressing cells, antagonist mode; in the data active = inhibition above about 17%;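 also: 0% = vehicle with agonist challenge and 100% = reference antagonist with challenge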
* = called active by the depositor; . = no result given. A selection: hits, their analogues and other compounds. The true share with any hit is near 2.5%.

SMILES | NPY Y1 blocker | NPY-Y1 PAM-ag | Ins promoter up | NPY2 pot ag | INS promoter inh | NPY Y2 blocker
CC(C)N1CCN(Cc2cccc(-n3cccn3)c2)CC1CCO (configuration not stated) | 7 | 10 | . | -18 | . | .
CCc1nc(N2CCCCC2)c2oc3ccccc3c2n1 | 8 | -30 | -0.13 | -31 | 58 | 14
COC(=O)Nc1nc(-c2ccccc2)c(C(=O)c2ccccc2)s1 | 30* | -18 | 0.02 | -21 | -17 | 13
O=C(CSCc1ccc(Cl)c(Cl)c1)Nc1c[nH]c(=O)[nH]c1=O | 4 | -4 | 0.6 | -11 | 24 | 1
Nc1ccc(-c2nc3ccccc3[nH]2)cc1 | 4 | -4 | -0.13 | 2 | . | 0
CN(Cc1ccccc1)C(=O)CN(Cc1ccccc1)S(C)(=O)=O | 1 | -20 | . | -15 | -44 | 5
Cc1cccc(/C(N)=N/OC(=O)CCCN2C(=O)c3ccccc3C2=O)c1 | 29* | -30 | -0.01 | -18 | -77 | 8
CN(C)CCCNC(=O)c1ccc(=O)[nH]n1 | . | 10 | 0.26 | 2 | . | .
Cc1c(-c2ccccc2)sc2nc[nH]c(=S)c12 | 1 | 8 | -0.35 | 9 | -42 | .
COc1ccccc1NC(=O)Nc1c(C)n(C)n(-c2ccccc2)c1=O | -1 | 8 | 0.29 | -5 | 100* | 1
c1ccc(Nc2nc(-c3ccncc3)cs2)cc1 | -17 | 58* | . | 44* | 24 | -11
COc1ccccc1OCCN(C#N)c1nc(N(C)C)nc(N(C)C)n1 | 5 | -8 | 0.29 | -11 | 33 | .
CCC(C)NC(=O)CSc1nc2c(sc3ccccc32)c(=O)n1CCCN1CCOCC1 (configuration not stated) | 2 | 22 | 0.66 | -4 | 15 | 4
Cc1cccc2[nH]c(CN(C)C(=O)CC3C(=O)NCCN3CC(C)(C)C)nc12 (configuration not stated) | 3 | 9 | -0.04 | -4 | . | .
COc1cccc(C(=O)Nc2ccccc2C(=O)N2CCCC2)c1 | 4 | 1 | 3.3* | 6 | -14 | 2
N#Cc1c(NCCN)nc(-c2ccco2)c2c1CCCC2 | 44* | -108 | . | -59 | 10 | 22*
COc1ccc(-c2[nH]ncc2/C=C(\C#N)C(=O)NC2CC2)cc1 | -2 | 1 | 0.93 | -6 | 73* | -2
COP(=O)(CC(=O)c1ccccc1)CC(=O)c1ccccc1 | 0 | 11 | 0.49 | -7 | . | .
CCOC(=O)N1CCN(C(=O)c2ccc(OC)c(S(=O)(=O)N3CCOCC3)c2)CC1 | -4 | -6 | -0.02 | -1 | 78* | .
Cc1ccc(-n2sc3ccccc3c2=O)cc1S(=O)(=O)N1CCCCC1 | 0 | -11 | -0.44 | 1 | 75* | 1
CC1CCCCN1S(=O)(=O)c1ccc(C(=O)Nc2nnc(-c3ccccc3Cl)o2)cc1 (configuration not stated) | -16 | 95* | -1.3 | 99* | . | -3
Cc1nonc1OCCNCc1c(C(=O)N(C)C)nc2ccc(Cl)cn12 | 13 | -10 | -0.27 | -6 | 43 | .
O=C(CSc1nc2ccccc2[nH]1)Nc1c(F)cccc1F | 4 | 0 | 1.3 | -16 | 89* | 0
Cc1sc2nc(SCc3ccccc3)n(Cc3ccco3)c(=O)c2c1C | -2 | 8 | 0.67 | -4 | -74 | 3
O=C(COc1ncnc2scc(-c3ccc(Cl)cc3)c12)NCc1ccco1 | -2 | 14 | 0.23 | 10 | -16 | 4
SMILES | NPY Y1 blocker | NPY-Y1 PAM-ag | Ins promoter up | NPY2 pot ag | INS promoter inh | NPY Y2 blocker
COc1ccc(-n2c(SCc3ccc([N+](=O)[O-])cc3)nnc2-c2ccccc2)cc1 | 99* | -98 | . | -6 | . | 112*
CC(C)c1cc(C(=O)N2CCCC(CCC(=O)N3CCN(c4ccccn4)CC3)C2)no1 (configuration not stated) | . | -2 | 1.2 | 11 | . | .
Cc1cc(/C=N/NC(=O)Cn2c3ccccc3c(=O)c3ccccc32)c(C)n1-c1ccccc1 | -13 | 50* | -0.17 | 50* | -21 | 3
OCCNCc1cc(Br)ccc1OCc1ccc(Cl)cc1Cl | 43* | -94 | -1.5 | -47 | . | 28*
Cc1c(C#N)c(N)nc2c3c(sc12)NC(=O)CC3c1ccc(Cl)cc1 (configuration not stated) | 34* | -39 | -1.3 | 0 | -9 | 42*
O=C1CCCC/C1=C/Nc1cccc(C(F)(F)F)c1 | 7 | -1 | 0.62 | 0 | -20 | .
COc1cc(/C=C\C(=O)NCc2ccc3[nH]c(C)cc3c2)cc(OC)c1OC | -4 | -15 | 0.3 | 9 | 66* | 0
Cn1ncc2c1ncn1nc(CCc3ccccc3)nc21 | 5 | -3 | 3.6* | 7 | . | 1
CCOc1ccnc(OCC)c1Br | 1 | 1 | 0.72 | 7 | 79* | 2
OC(CNCCc1ccc(C(F)(F)F)cc1)COc1cccc2ccccc12 (configuration not stated) | -8 | 60* | 0.3 | 46* | -9 | 6
CCCOc1ccc(-c2nn(-c3ccccc3)cc2/C=C2\SC(=S)N(C3CCS(=O)(=O)C3)C2=O)cc1 (configuration not stated) | -5 | 19 | 4.8* | -1 | 24 | 1
Nn1c(SCC(=O)Nc2cccc(F)c2)nnc1C1CCCCC1 | 1 | 7 | -0.42 | 7 | . | -1
Cc1ccc(-c2nc3ncccc3o2)cc1NC(=O)c1cc2ccccc2o1 | 22* | 10 | -1.4 | 20 | 43 | 20*
Cc1nc(NC(=O)COC(=O)CCS(=O)(=O)c2ccccc2Cl)c(Cl)cc1Cl | -3 | 3 | 4.2* | -17 | -21 | 6
NC(=O)[C@@H]1CCNc2c(I)cc([N+](=O)[O-])cc2C(=O)N[C@@H](CCC(=O)O)C(=O)N[C@@H](CO)C(=O)N1 | -1 | -6 | 1.1 | 7 | -5 | 2
O=C(CO/N=C/c1ccccc1O)N1CCc2ccccc21 | 0 | -16 | 0.09 | 0 | 28 | 3
CCC(NC(C)C)C(O)c1ccc(O)c2[nH]c(=O)ccc12 (configuration not stated) | -4 | 76* | . | 69* | 0 | 3
O=C(Nc1ccc2ccccc2c1)C(c1ccccc1)C1CCCC1 (configuration not stated) | 33* | -14 | . | -4 | . | 22*
CC12CC(NC(=O)N1c1ccc(C(=O)N3CCN(c4ccccn4)CC3)cc1)c1ccccc1O2 (configuration not stated) | 2 | 52* | 0.68 | 35* | . | 0
CC1CCCc2sc3nc(N4CCN(CCO)CC4)n4ncnc4c3c21 (configuration not stated) | 40* | -51 | -0.89 | -29 | . | 25*
CCCCNC(=O)C1CCN(c2nc(C)cc(C)n2)CC1 | -4 | 6 | 1.1 | 1 | . | .
N/C(Cc1ccc(Cl)cc1)=N\OC(=O)Cc1ccc([N+](=O)[O-])cc1 | 4 | -27 | 0.68 | -15 | . | 2
CC(C)CCNC(=O)Cn1c(NCCC(C)C)nc2c1c(=O)n(C)c(=O)n2C | 60* | -12 | . | 4 | . | 1
CCN(CC)c1ccc(C(=O)N/N=C/c2ccccc2OC(F)F)cc1 | 8 | -2 | -0.45 | -4 | -9 | .
CCN(CC)c1ccc(NC(=O)CN2CCN(S(=O)(=O)c3cc(Cl)ccc3OC)CC2)cc1 | -11 | 53* | -0.35 | 33* | -3 | -2
O=C1CCC(/C=C/c2ccccc2)=NN1Cc1ccc(Cl)c(Cl)c1 | 20* | -34 | -0.14 | -10 | . | 25*
CC(c1nnc(SCC(=O)Nc2cccnc2Cl)n1-c1ccccc1)N(C)C (configuration not stated) | 7 | 13 | . | 6 | . | .
